Columns and labels:
MS2 coat protein [1] = assay: apparent Kd, MS2 coat protein; higher = weaker binding; RNA-MaP array; theophylline 2 mM where present
Procedure, shortened: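 The apparent Kd is reported as the median of filtered per-cluster binding-curve fits. To get these curves, designs transcribed by stalled E. coli RNA polymerase on Illumina sequencing-chip clusters were titrated with SNAP-549-labelled MS2 coat protein from 0.7 or 1.5 nM, doubling to 3 µM. Titrations were run without and then with constant ligand in 100 mM Tris-HCl pH 7.5, 80 mM KCl, 4 mM MgCl2, BSA, DTT, yeast tRNA and Tween-20, and green signal was normalised to red-channel RNA signal and control-cluster median Fmax.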

MS2 coat protein [2] = assay: apparent Kd, MS2 coat protein; higher = weaker binding; RNA-MaP array
Procedure, shortened: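 Apparent Kd is the median of per-cluster binding-curve fits for designed RNAs transcribed from sequenced DNA templates on an Illumina sequencing chip. The RNAs were incubated at room temperature with fluorescently labeled MS2 coat protein at 1.5 nM to 3 μM, with or without input ligand, and designs measured on fewer than 10 clusters were excluded.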

[3] = designed as: OFF switch for theophylline, no ligand
[4] = ligand present: theophylline, designed as: OFF switch for theophylline
[5] = designed as: ON switch for theophylline, no ligand
[6] = ligand present: theophylline, designed as: ON switch for theophylline
[7] = designed as: OFF switch for flavin mononucleotide, no ligand
[8] = ligand present: flavin mononucleotide, designed as: OFF switch for flavin mononucleotide
[9] = designed as: ON switch for flavin mononucleotide, no ligand
[10] = ligand present: flavin mononucleotide, designed as: ON switch for flavin mononucleotide

GAAACGUAGGUGGAGCGGUGAAAUGGCGAUACCAGCGUGGAAACAUGCCCUUGGCAGCGUUAGAACAUGAGGAUCACCCAUGUUU
apparent Kd (MS2 coat protein [1]; [3]): 13.3 nM | apparent Kd (MS2 coat protein [1]; [4]): 58.2 nM

AGUAAUCUAACAGAUACCAGACGGUAUAUAACAUGAGGAUCACCCAUGUCUUGGGUGUACGUCCCUUGGCAGCUGAAAAUGAUAA
apparent Kd (MS2 coat protein [1]; [5]): 567 nM | apparent Kd (MS2 coat protein [1]; [6]): 383 nM

UCGUGUAUAUCGGAUACCAGUGAAAUCGAUACAUGAGGAUCACCCAUGUGAGAGGAUGUACACCCUUGGCAGCUGUAUAUAUCUG
apparent Kd (MS2 coat protein [1]; [5]): 24.3 nM | apparent Kd (MS2 coat protein [1]; [6]): 13.6 nM

AACAUCUGGCGUGAUACCAGCCACAUGAGGAUCACCCAUGUCAACACUCGCAAUUGCGACGGCCCUUGGCAGCACGCAUCCUCAG
apparent Kd (MS2 coat protein [1]; [5]): 64 nM | apparent Kd (MS2 coat protein [1]; [6]): 12.1 nM

GAGCUGAUGUAGAGCCUUUAGUUCUGAGAUACCAGUACAGAAAUGUACCCUUGGCAGCUCAGCUUUACAUGAGGAUCACCCAUGU
apparent Kd (MS2 coat protein [1]; [3]): 19 nM | apparent Kd (MS2 coat protein [1]; [4]): 23.7 nM

UGUAACAUGAGGAUCACCCAUGUGAGUGAUACCAGACUAGUAUUAGUCCCUUGGCAGCACGUUGGGCGAGUGUAUAGUCUAUGCG
apparent Kd (MS2 coat protein [1]; [5]): 112 nM | apparent Kd (MS2 coat protein [1]; [6]): 110 nM

UUUAAAAUAACAGAUACCAGCGUGUUAUAAAACAUGAGGAUCACCCAUGUAGUGAUCAAGCGCCCUUGGCAGCUGGUAUUUUAGG
apparent Kd (MS2 coat protein [1]; [5]): 151 nM | apparent Kd (MS2 coat protein [1]; [6]): 167 nM

GAUGAACAUACUGAUACCAGUGUACUGACAUGAGGAUCACCCAUGUUGGGUUUUGUUGUACACCCUUGGCAGCAGAAUGUUUAUC
apparent Kd (MS2 coat protein [1]; [3]): 72.2 nM | apparent Kd (MS2 coat protein [1]; [4]): 78.9 nM

AGACAUGUAAGAUAAUUGACUUUUACAGAUACCAGACUGUCUAAUGUCCCUUGGCAGCUGCAUUACAUGAGGAUCACCCAUGUUA
apparent Kd (MS2 coat protein [1]; [3]): 19.2 nM | apparent Kd (MS2 coat protein [1]; [4]): 17.9 nM

AGCACAUGAGGAUCACCCAUGUGAGGUGAUACCAGUGAGAAGAAGCACCCUUGGCAGCACUUGGGUACAUGAGGAUCACCCAUGU
apparent Kd (MS2 coat protein [1]; [3]): 58.9 nM | apparent Kd (MS2 coat protein [1]; [4]): 169 nM

UGCGUACAUGAGGAUCACCCAUGUAUAGAUACCAGUCACCCAUGUGGCCCUUGGCAGCUAACAUGAGGAUCACUACAUGAGGAUC
apparent Kd (MS2 coat protein [1]; [3]): 34.5 nM | apparent Kd (MS2 coat protein [1]; [4]): 141 nM

AUUGCGAGUGAGUCGUGUAACGAUUCAGAUACCAGGCAUUUCGUUGUCCCUUGGCAGCUGUCUUACAUGAGGAUCACCCAUGUUA
apparent Kd (MS2 coat protein [1]; [3]): 52.3 nM | apparent Kd (MS2 coat protein [1]; [4]): 106 nM

UAAAACAUGAGGAUCACCCAUGUAAUUGAUACCAGAGUGAUGAUCCUCCCUUGGCAGCAAAUAACGCAUUGGAAACAAUGCGAAA
apparent Kd (MS2 coat protein [1]; [5]): 56.4 nM | apparent Kd (MS2 coat protein [1]; [6]): 189 nM

AAAGGUCAGGAGAAGGUGCCUCUAUUACGUCGGCAAGGAUAUCCACAGCGGGCGAUUAUGCGUACAUGAGGAUCACCCAUGUUA
apparent Kd (MS2 coat protein [2]; [7]): 92.3 nM | apparent Kd (MS2 coat protein [2]; [8]): 43.5 nM

GUUGUCAUCCAAGGAUAUUGUAAAAGGAGUGGGCAAGAAGGUGGAGAGCAUUGAUGAAGGUACACAUGAGGAUCACCCAUGUUC
apparent Kd (MS2 coat protein [2]; [9]): 33.6 nM | apparent Kd (MS2 coat protein [2]; [10]): 14.8 nM

GACGUCGCCUUAGGAUAUGCCCAUUACAUGAGGAUCACCCAUGUUUCUUAAAGAGGAUCCGCAUGGCAGAAGGAAGGUCUCCAC
apparent Kd (MS2 coat protein [2]; [7]): 25.4 nM | apparent Kd (MS2 coat protein [2]; [8]): 59.4 nM

GAGCUAUCAGGAUAUACAUGAGGAUCACCCAUGUUUUUUGGAAUCAAGAGGAAUCAAUGUAGAAGGGAUCUCGA
apparent Kd (MS2 coat protein [2]; [7]): 21.8 nM | apparent Kd (MS2 coat protein [2]; [8]): 28.2 nM

CCUAGACAUGAGGAUCACCCAUGUUAUUGUCUUCAAGGAUAUCGAUGUCUCUCAUAGGCACGAGAAGGUGACUCCU
apparent Kd (MS2 coat protein [2]; [9]): 85.2 nM | apparent Kd (MS2 coat protein [2]; [10]): 67.1 nM

AGGCUAUGUGAGAAGGCCGAAUGCCUAUAGUGCGGAGGAUAUCAAUCAACAUGAGGAUCACCCAUGUAGCAAAUCGUAGUUCUC
apparent Kd (MS2 coat protein [2]; [9]): 84.3 nM | apparent Kd (MS2 coat protein [2]; [10]): 60.1 nM

UGACGUGGUAAGAAGGCAAGAGCAGGGCAGGAUUGAGGAUAUUACGGACAGACAUGAGGAUCACCCAUGUAGAGCCAUAACCGG
apparent Kd (MS2 coat protein [2]; [9]): 8.55 nM | apparent Kd (MS2 coat protein [2]; [10]): 7.89 nM

AUCUUAGGUGAGAAGGUGGACACAUGAGGAUCACCCAUGUUGAUGGUCUUGUAGCGUUUGCAAGCCAAGGAUAUCAUCUACGGC
apparent Kd (MS2 coat protein [2]; [9]): 27.4 nM | apparent Kd (MS2 coat protein [2]; [10]): 19.8 nM

AUACCUAGUGAAGGAUAUCCAAAUAACUAUAGAGGAGAAGGACACAUUCUAACAUGAGGAUCACCCAUGUCCCGCCGUCUUACC
apparent Kd (MS2 coat protein [2]; [9]): 14.4 nM | apparent Kd (MS2 coat protein [2]; [10]): 11.9 nM

From the EternaBench riboswitch data
